# The list is not random: actives were taken first. Their share in the collection is about 2.6%.
# E-selectin induc: induces E-selectin expression in human endothelial cells. P16581. activation, % at 7.58 µM. HUVEC E-selectin immunofluorescence imaging; normalized: neutral wells 0, TNF-alpha wells 100. actives 0.37% (n = 260,000);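 active = mean E-selectin-positive cell signal at least 10% of the positive control, reached in at least 60% of replicates, without over 20% cell loss; inconclusive = no rule given, readout overlaps actives, possibly toxicity-flagged; inactive = the rest, including those meeting only one limit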
#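 Assay system: HUVEC, human umbilical vein endothelial cells / Amount: 3,000 HUVEC/well / Controls: TNF-alpha positive control, DMSO neutral control / Compound dosing: single concentration / Medium: EGM-2 over gelatin coat / Evaluation: percent E-selectin-positive cells / Signal: immunofluorescence imaging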
# DENV2 CPE rescue: DENV2-induced cell death inhibition | DENV2-infected cells, cytopathic effect rescue, plate reader | CPE inhibition, % at 9.99 µM | actives 1.7% (n = 350,000); in the data active = CPE inhibition above about 20%, passing the limit was not always enough; inconclusive = no clear call, values can overlap the other calls; tested in BHK-21 cells;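 note: 0% = median of neutral control wells and 100% = median of positive control wells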
# GSIS activator: GLuc luminescence reporter in INS-1E cells, primary screen for activators of glucose-dependent secretion of insulin | actives 0.61% (n = 370,000) | INS-1E GLuc reporter insulin secretion, 2-3 h | activation, % at 16.6 µM;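 active = lowest replicate activation of at least 40%, so every replicate reaches that level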;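 note: 0% = median of neutral control wells and 100% = median of IBMX positive control wells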
# ERAP1 inh: inhibitors of human ERAP1 aminopeptidase; Q9NZ08; recombinant ERAP1, Leu-AMC fluorescence, 60 min; inhibition, % at 10.7 µM; actives 0.15% (n = 340,000);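 active = mean replicate inhibition of at least 30%, or all replicates individually reaching that 30% level; inactive = mean below 30% and not every replicate reaching it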;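 note: 0% = neutral control wells and 100% = L-leucinethiol positive control wells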
# miR-122 sensor: blocks miR-122 activity in Huh7 sensor cells; actives 0.3% (n = 340,000); Huh7 miR-122 Renilla luciferase sensor, 48 h; neutral wells = 0, positive control = 100; activation (reporter increase), % at 12.5 µM;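 active = mean replicate activation score at least 90 and every replicate individually at or above 90; inconclusive = only one of the two criteria met; inactive = neither criterion met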;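 note: higher luciferase means less miR-122 activity so hits act as miR-122 inhibitors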
# CFTR F508del cor: correctors of CFTR F508del function in bronchial epithelial cells | CFBE cells, YFP halide quenching; stimulated with forskolin plus potentiator P3; % fluorescence drop versus neutral controls | activity (quench increase), % at 7.58 µM | actives 0.36% (n = 350,000) | AID 720511;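 active = mean added fluorescence quench of at least 8% versus neutral control, with both replicates also reaching 8%; inconclusive = only one of the mean or replicate conditions met; inactive = mean below 8% and not both replicates reaching 8%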;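 note: cells transiently co-express mutant CFTR-F508del with the halide-sensitive YFP; corrector assay measuring rescue of mutant channel to the surface after 24 h compound exposure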
# * = called active by the depositor; u = inconclusive; x = no result shown; [ ] = dose if it differs, or a comment.
SMILES,E-selectin induc,DENV2 CPE rescue,GSIS activator,ERAP1 inh,miR-122 sensor,CFTR F508del cor
COC(=O)[C@H]1[C@H](CO)[C@H]2Cn3c(ccc(C4=CCCC4)c3=O)[C@H]2N1C(=O)C1CC1,0,u,4,-15,4[16.7 µM],0
CN(C)S(=O)(=O)c1ccc(Cl)c(NC(=O)CSc2nc3c(cc2C#N)C(=O)CC(C)(C)C3)c1,x,31*,-1,2,0,x
COc1ccc(C(=O)N2CCC2(C)C(=O)O)cc1F (stereo not drawn),0,79*,19,-2,-5,-1
OC[C@@H]1[C@@H](c2ccc(-c3ccccc3F)cc2)[C@@H]2CN(Cc3ccncc3)CCCCN12,0,22*,-1,x,6[16.7 µM],0
O=C(CSc1n[nH]c(-c2cccs2)n1)NC1CCS(=O)(=O)C1 (stereo not drawn),0,5,-3,35*,x,-1
C[C@@H]1CCCCO[C@H](CN(C)C)[C@H](C)CN([C@H](C)CO)C(=O)c2cc(NC(=O)Nc3ccc4c(c3)OCO4)ccc2O1,0,10,-15,-3,-2[16.7 µM],1
COC(=O)c1ccc2nc(C3CCCCC3)c(Cc3ccccc3OC)n2c1,0,20*,-2,-2,x,0
COc1cc(S(=O)(=O)NCc2ccncc2)c(OC)cc1Br,-1,28*,12,-3,x,-1
CC(C)C[C@@H](CO)N1CCN(Cc2ccccc2)CCC1=O,0,x,-6,x,-6,-1
C[C@@H]1CN([C@@H](C)CO)C(=O)c2cc(NC(=O)Nc3ccc(C(F)(F)F)cc3)ccc2O[C@@H](C)CCCCO[C@@H]1CN(C)S(=O)(=O)c1ccc(Cl)cc1,0,-2,12,x,0[16.7 µM],2
C[C@H](CO)N1C[C@H](C)[C@H](CN(C)Cc2ccc(F)cc2)Oc2cc(C#CCN(C)C)ccc2S1(=O)=O,0,-6,1,4,4[16.7 µM],-1
CCC1=C(OC(=O)N(CC)CC)N2C(=O)OC(=NCC(=O)OC)[C@]2(Cc2ccccc2)[C@H]2C1=CC[C@H]1C(=O)NC(=O)[C@H]12,0,23*,x,-1,x,4
C[C@@H]1CN([C@H](C)CO)C(=O)Cc2cc(NC(=O)CCCCCC(=O)Nc3ccccc3N)ccc2O[C@H]1CN(C)CC1CCCCC1,0,-11,-6,2,-8[16.7 µM],-1
COC(=O)c1scc(C)c1NC(=O)CC1NCCNC1=O (stereo not drawn),x,-1,60*,-2,-7,0
COc1ccc(S(=O)(=O)N(C)C[C@H]2OCCCC[C@H](C)Oc3ccc(NC(=O)NC(C)C)cc3C(=O)N([C@H](C)CO)C[C@H]2C)cc1,0,-4,-5,-1,-2[16.7 µM],1
C=CC(C)(C)c1[nH]cnc1/C=C1\NC(=O)C(C(C)C)NC1=O (stereo not drawn),x,u,x,27,7,8.5*
O=C(C[C@@H]1CC[C@@H]2[C@H](COC[C@H](O)CN2C(=O)c2ccc3c(c2)OCO3)O1)NCCN1CCCCC1,0,2,8,-1,3[16.7 µM],1
